Most compounds without a hit are left out; they make up all but 1.9% or so of the library.
Scp-1 inhibitor: inhibitors of human Scp-1 phosphatase; Q9GZU7; Recombinant Scp1, phosphopeptide, malachite green phosphate absorbance; inhibition, % at 20 µM; 340,000 tested, 0.88% active;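 active = inhibition above about 50% at 20 µM, limit read from the data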;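 note: plate controls were DMSO wells with enzyme for no effect and wells lacking enzyme for full effect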
Target sequence (Q9GZU7 76-261 limits assumed): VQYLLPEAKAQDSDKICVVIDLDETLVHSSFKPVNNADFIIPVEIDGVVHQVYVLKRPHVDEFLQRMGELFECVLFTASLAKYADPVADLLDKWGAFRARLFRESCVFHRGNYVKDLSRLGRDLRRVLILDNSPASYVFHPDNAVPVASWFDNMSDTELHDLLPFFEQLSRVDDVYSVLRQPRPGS
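Material – SCP-1 phosphatase catalytic domain, residues 76-261 · Buffer or medium – Acidic Tris acetate buffer with magnesium and detergent · Also added – Phospho 17-mer peptide substrate · Compound – single 20 µM dose, 1% DMSO · Times – 45 min room-temperature reaction, 5 min colour, 30 min stabiliser · Technique – Phosphate-binding colour reagent, absorbance read at 630 nm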
PP1 counter: PP1-alpha (human) inhibition in PP5 counter-screen; P62136; purified PP1alpha, OMFP fluorescence; inhibition, % at 6.7 µM; 320,000 tested, 0.9% active;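 active = inhibition above the mean inhibition of all tested compounds plus 3 SD, computed separately for each screening campaign, cut at about 15% in these data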
STEP block: STEP (human) phosphatase inhibition; P54829; recombinant STEP, OMFP fluorogenic substrate, fluorescence; inhibition, % at 20 µM; 360,000 tested, 0.25% active; AID 588621;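 active = inhibition at 20 µM, scaled per plate between control wells, above about 37%, limit read from the data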;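 note: 0% = DMSO with enzyme and substrate and 100% = substrate only without enzyme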
Target sequence (P54829 whole entry, looked up): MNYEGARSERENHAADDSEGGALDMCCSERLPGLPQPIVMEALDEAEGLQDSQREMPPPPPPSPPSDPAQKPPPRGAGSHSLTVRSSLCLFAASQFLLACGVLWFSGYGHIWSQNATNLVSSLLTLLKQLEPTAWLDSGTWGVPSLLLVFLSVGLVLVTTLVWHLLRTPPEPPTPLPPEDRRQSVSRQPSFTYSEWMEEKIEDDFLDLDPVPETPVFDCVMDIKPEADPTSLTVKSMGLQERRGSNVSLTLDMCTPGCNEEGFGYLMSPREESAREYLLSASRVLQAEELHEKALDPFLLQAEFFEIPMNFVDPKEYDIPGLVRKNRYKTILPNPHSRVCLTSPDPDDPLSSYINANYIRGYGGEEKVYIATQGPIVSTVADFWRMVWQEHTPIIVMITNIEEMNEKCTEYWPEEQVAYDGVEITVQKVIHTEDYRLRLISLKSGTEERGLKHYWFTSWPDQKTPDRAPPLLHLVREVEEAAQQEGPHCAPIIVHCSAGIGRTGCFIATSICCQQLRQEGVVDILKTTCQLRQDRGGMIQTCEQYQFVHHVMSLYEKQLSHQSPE
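System: STEP (striatal-enriched tyrosine phosphatase) enzyme, cell-free; medium: Bis-Tris pH 6.0 buffer with DTT, detergent; dosing: 20 µM, 1% DMSO; times: reaction 20 min, ambient temperature; detection: fluorescence, 480/540 nm; read-out basis: normalized % inhibition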
PP5 primary: blocks human protein phosphatase 5 activity; AID 1987; inhibition, % at 6.7 µM; 320,000 tested, 0.18% active; P53041; purified PP5c, OMFP substrate fluorescence;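 active = inhibition above the campaign's mean inhibition across all tested compounds plus 3 SD, cut at about 9.5% in these data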;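 note: 0% = DMSO only and 100% = 100 µM cantharidin control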
LMPTP inh: LMPTP (human) inhibition | P24666 | inhibition, % at 20 µM | recombinant LMPTP-A, OMFP fluorogenic substrate, fluorescence intensity | 360,000 tested, 0.22% active | AID 651560;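 active = compounds that cut the enzyme signal by at least half of the control window in the single-dose screen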;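 note: plate controls were DMSO wells with enzyme plus substrate for no effect and substrate without enzyme for full effect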
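Test system – LMPTP-A phosphatase enzyme · Quantity – 0.625 nM LMPTP-A final · Reagent – OMFP substrate, 400 µM final · Dosing – one test concentration per compound, 20 µM, with 3% DMSO overall · Timing – 50 min enzyme reaction at room temperature, protected from light · Detection – fluorescence intensity · Controls – substrate-only low control, DMSO enzyme-plus-substrate high control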
PP1 inh confirm: confirmation of human PP1 phosphatase inhibitors; shares compounds with PP1 counter; purified PP1alpha, OMFP substrate fluorescence; inhibition, % at 6.7 µM; 1,900 tested, 52% active;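 active = mean PP1 inhibition above a set limit taken from the earlier primary screen, cut at about 15% in these data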
PP5 inh counter: PP5 phosphatase inhibition, counter-screen for PP1 inhibitors | shares compounds with PP1 counter | purified PP5c, OMFP fluorescence | inhibition, % at 6.7 µM | 1,900 tested, 4% active | AID 2360;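 active = mean PP5 inhibition over triplicate wells above about 9.5% taken from the earlier PP1 screen, limit read from the data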
Starred values were filed as active, the others as inactive; . = not tested or not shown.

SMILES | Scp-1 inhibitor | PP1 counter | STEP block | PP5 primary | LMPTP inh | PP1 inh confirm | PP5 inh counter
COC(=O)c1cc(-c2ccc(F)cc2)n(-c2ccccc2)n1 | -9.0 | 3.2 | -3.2 | 2.5 | 0.1 | . | .
CC(C)OC(=O)CC12CN3CC(CC(=O)OC(C)C)(CN(C1)C(=O)c1ccccc1C3=O)C2=O | -4.2 | -4.4 | -2.5 | 3.7 | -2.4 | . | .
COc1ccc(Cn2cc(CN3CC(N4CCCCC4)CS3(=O)=O)nn2)cc1 (stereo not drawn) | . | . | . | . | 0.9 | . | .
CCOC(=O)c1cnc(-n2nc(C)cc2C)nc1NC1CCCCC1 | 2.8 | 55.2* | 1.7 | 5.8 | 3.7 | 53.9* | 0.7
CCN(CC)S(=O)(=O)c1cccc(C(=O)N/N=C/c2ccc(O)c(O)c2O)c1 | -7.8 | 20.1* | 1.8 | 2.9 | 6.2 | 32.9* | -5.9
CC[C@H](C)[C@@H](C(=O)NCCCCCCCCCCC(=O)N1CCN(C(=O)OC(C)(C)C)CC1)n1cc(CCCCN=C(NC(=O)OC(C)(C)C)NC(=O)OC(C)(C)C)nn1 | . | 19.2* | . | 5.4 | . | 30.1* | 1.7
COc1ccc(NC(=O)c2ccc3ncsc3c2)cc1 | 1.4 | -0.7 | -3.5 | 0.0 | -1.0 | . | .
N#Cc1ccccc1OCC(=O)Nc1ccc2c(c1)OCCCO2 | -4.9 | -1.2 | 1.9 | -9.5 | -0.2 | . | .
CCc1cc(=O)oc2cc(C)c(CN3CCCC3)c(O)c12 | 6.7 | 22.3* | 2.7 | 0.1 | 8.2 | 1.7 | -2.4
C/C(=N/NC(=O)c1cc2ccccc2cc1O)C1C(=O)c2ccccc2C1=O | 20.8 | 24.2* | -1.5 | 6.4 | 66.1* | 16.6* | -3.8
CCOC(=O)C(C)(C)Oc1cccc2c1S(=O)(=O)c1ccccc1-2 | -14.2 | 2.3 | -2.5 | 0.5 | 0.3 | . | .
O=S(Cc1ccc(Br)cc1)Cc1nnc(SCc2ccc(Cl)cc2)n1-c1ccccc1 (stereo not drawn) | 2.2 | 12.9 | -1.7 | 7.7 | 5.0 | . | .
C#CCOCCOCCOCCNc1nc(N2CCN(C(=O)CCCCCCCCCCNC(=O)Cn3cc(CCCCCN)nn3)CC2)nc(N2CCN(C(=O)CCCCCCCCCCNC(=O)Cn3cc(CCCCCN)nn3)CC2)n1 | 22.2 | 32.7* | 1.5 | 0.5 | -5.9 | 8.8 | -5.9
N#Cc1c(-c2ccc(Cl)cc2)cc(-c2cccs2)nc1SCC(=O)O | 89.7* | 46.8* | 97.8* | 2.5 | 91.6* | 49.0* | -4.9
O=C1C(=O)N(Cc2ccco2)C(c2cccc(Cl)c2)/C1=C(\O)c1ccc2c(c1)OCCO2 (stereo not drawn) | -6.2 | 19.1* | 6.0 | 2.5 | 12.3 | 4.7 | 7.1
CCCCNc1nc(Nc2ccc(C)c(Cl)c2)c2cnn(C)c2n1 | -3.7 | 9.4 | -3.5 | 4.6 | 1.3 | . | .
COc1cc(OC)cc(C(=O)Nc2ncc3c(n2)CC(C)CC3=O)c1 (stereo not drawn) | -6.7 | -2.7 | 0.7 | 2.3 | 0.1 | . | .
CC(C)C(=O)Nc1ccc(C(=O)c2ccccc2)cc1 | -9.2 | -75.1 | -0.4 | 1.2 | 0.1 | -0.6 | -3.5
Cc1ccc(C(=O)NCCCN2CCOCC2)cc1Cl | -3.5 | 18.0* | -2.0 | -3.9 | -1.1 | -4.5 | -3.6
COc1ccc(C2C(C(=O)c3cccs3)=C(O)C(=O)N2Cc2cccnc2)cc1OC (stereo not drawn) | 0.6 | 8.9 | 3.1 | -0.7 | -1.0 | . | .
c1ccc(-c2nc3cc4ccccc4cc3[nH]2)nc1 | -4.3 | 30.1* | 0.2 | 1.7 | 1.1 | 19.6* | 3.6
COc1cc(/C=C2/SC(=S)NC2=O)ccc1OS(=O)(=O)c1ccc(C)cc1 | -10.8 | 25.5* | 2.7 | 3.5 | 4.6 | 30.9* | 2.0
C#CCOCCOCCOCCNc1nc(N2CCN(C(=O)[C@H]([C@@H](C)CC)n3cc([C@@H](N)CO)nn3)CC2)nc(N2CCN(C(=O)[C@H](Cc3cc4ccccc4[nH]3)n3cc([C@@H](N)Cc4ccc(O)cc4)nn3)CC2)n1 | . | 23.8* | . | 8.1 | . | -6.1 | 2.4
Cc1ccccc1-n1nc(C(=O)O)cc1-c1ccccc1 | -7.8 | 36.2* | 1.2 | 4.0 | -0.6 | 33.2* | -4.8
C#CCOCCOCCOCCNc1nc(N2CCN(C(=O)CCCCCCCCCCNC(=O)Cn3cc(CCCCCN)nn3)CC2)nc(N2CCN(C(=O)CCCCCCCCCCNC(=O)[C@@H](CCSC)n3cc(CCO)nn3)CC2)n1 | 26.8 | 35.5* | 7.9 | 0.8 | 0.9 | 41.2* | -0.5
SMILES | Scp-1 inhibitor | PP1 counter | STEP block | PP5 primary | LMPTP inh | PP1 inh confirm | PP5 inh counter
O=C(CCN1C(=O)C2CCCCC2C1=O)N1CCN(S(=O)(=O)c2ccccc2)CC1 (stereo not drawn) | -3.8 | 33.5* | 2.3 | 2.0 | -1.5 | -1.6 | -1.4
CCCOc1ccc(/C(O)=C2/C(=O)C(=O)N(c3ccccn3)C2c2ccc(OC)cc2)cc1C (stereo not drawn) | 3.6 | 31.5* | 1.9 | -1.1 | 31.4 | 23.1* | -3.1
O=C(O)c1cc(-c2ccccc2)n(-c2ccccc2)n1 | -7.8 | 24.2* | 2.4 | 0.7 | -1.8 | 28.1* | -2.8
Clc1ccc(C2=Nn3c(nnc3-c3n[nH]c4c3CCC4)SC2)cc1Cl | 4.5 | 22.6* | -1.2 | 2.1 | 0.3 | 27.6* | 3.0
CCn1c(SCC(=O)Nc2oc(-c3ccccc3)c(-c3ccccc3)c2C#N)nnc1-c1ccco1 | 3.8 | 18.0* | 1.2 | 1.0 | 4.0 | 9.9 | -0.7
CCOC(=O)c1sc(N2C(=O)C(O)=C(C(=O)c3ccco3)C2c2ccco2)nc1C (stereo not drawn) | 25.3 | 18.2* | 17.6 | -0.8 | 6.0 | 13.2 | -0.9
COC(=O)CCc1cccc(CCC(=O)OC)c1 | -0.2 | -2.1 | -2.1 | 1.7 | -1.2 | . | .
COc1cccc2c(=O)c3cccc(N)c3[nH]c12 | -7.8 | 19.9* | 4.6 | 1.1 | 18.9 | 19.1* | 12.8*
CCCCN1C(=O)Cc2c1nc(N)c1c(N)nc(N(CCC)CCC)c(C#N)c21 | 4.6 | 16.2* | 5.6 | 15.1* | 3.2 | 8.1 | -0.2
O=C(O)C(Cc1ccccc1)N1C(=O)/C(=C/c2cccc3ccccc23)SC1=S (stereo not drawn) | . | 20.4* | . | 2.7 | . | 32.5* | 1.1
CC(C)(C)OC(=O)N1CCC(c2c(C(=O)N3CCN(C4CCCCC4)CC3)cnn2-c2ccccc2)CC1 | -9.1 | -1.8 | -1.6 | -0.9 | -1.4 | . | .
O=C(Nc1cccc2ccccc12)c1ccc([N+](=O)[O-])cc1 | -10.3 | 4.4 | -1.4 | 7.5 | -0.4 | . | .
C[C@H](NC(=O)c1ccco1)C(=O)Nc1nc(-c2ccccn2)cs1 | -10.4 | . | 0.6 | . | -2.0 | . | .
CCOc1ccc2c(c1)C(NC(C)=O)C(=O)N2CCN1CCOCC1 (stereo not drawn) | -4.2 | . | -3.3 | . | -0.4 | . | .
COc1ccc(S(=O)(=O)N2CCCC2CNC(=O)C(=O)NCc2ccccc2)cc1 (stereo not drawn) | -10.9 | 32.8* | -2.3 | -0.9 | 0.0 | -4.7 | -5.0
O=C(Nc1nnc(-c2ccco2)o1)c1ccc(Cl)s1 | -10.7 | 17.5* | 4.3 | -2.3 | -1.4 | 3.2 | -2.3
CC(=O)NC1C(=O)N(CCN2CCOCC2)c2ccc(Br)cc21 (stereo not drawn) | -1.3 | 38.3* | -11.0 | 3.9 | -0.5 | 38.0* | -2.1
O=C1NC(=O)/C(=C\c2ccc(OCc3cccc([N+](=O)[O-])c3)cc2)N1 | -6.9 | 43.2* | -3.4 | -0.3 | 17.7 | 19.7* | -0.4
C#CCOCCOCCOCCNc1nc(N2CCN(C(=O)CCCCCCCCCCNC(=O)[C@H](CO)n3cc(CCCSC)nn3)CC2)nc(N2CCN(C(=O)CCCCCCCCCCNC(=O)[C@H](CCCN=C(N)N)n3cc(C[C@@H](C)CC)nn3)CC2)n1 | 62.7* | 46.4* | 18.6 | 7.2 | 16.8 | 29.6* | 1.0
CC(C)Oc1ccc(C(=O)CCN2CCCCC2)cc1 | -8.1 | -0.3 | -0.1 | 1.8 | -1.1 | . | .

Assay outcomes: PubChem, several laboratories
